# High-throughput results (PubChem)
# Most compounds without a hit are left out; they make up all but 12% or so of the library.
# CHOP inhibitor – inhibitors of CHOP promoter induction, primary screen, cell-based, unfolded protein response, luciferase reporter | CHO-K1 CHOP-promoter luciferase, tunicamycin-induced, 15-18 h | 220,000 compounds, 3.8% hits | inhibition, % at 10 µM;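 active = compounds that reduced the stress-induced luciferase reporter signal by more than about 70% of percent inhibition, limit read from the data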;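 also: 0% = tunicamycin plus vehicle and 100% = wells without tunicamycin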
# Dynein cargo inh – inhibitors of GR-EGFP nuclear translocation, primary screen, dynein cargo transport inhibitor project, imaging, high-content, 3617.4 mouse cells; z-score, hits read low; 220,000 compounds, 0.47% hits; AID 1381, 2008; test concentration mostly 20 µM; stimulated with dexamethasone, 1 µM; active compounds read low;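 active = plate z-score of nuclear minus cytoplasmic receptor signal below a set negative limit, without overly bright fluorescence or cell loss, cut at about -3.5 in these data, passing the limit was not always enough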;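 also: z-score of nuclear minus cytoplasmic ring GR-EGFP intensity difference per well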
#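 Medium: Induction medium lacking tetracycline, stripped serum | Probe or stimulus: 1.0 µM final dexamethasone stimulus | Schedule: 48 h induction, then 1 h compound, then 30 min agonist, 37 °C | Signal: Automated 10x imaging of fixed Hoechst-stained cells | Evaluation: Per-cell GR-EGFP intensity, nucleus versus surrounding cytoplasmic ring, well-averaged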
# b-catenin transl – modulators of beta-catenin nuclear translocation, primary screen, imaging, HeLa cells, immunofluorescence, high-content; nuclear translocation activity, % at 5 µM; 190,000 compounds, 0.3% hits; AID 1665, 2009;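 active = nuclear translocation activity above 50% at 5 µM, with a well cell count of 50 or more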;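 also: per-cell ratio of nuclear to cytoplasmic median beta-catenin stain intensity; plate controls were DMSO negative control for no effect and GSK-3 inhibitor IX positive control for full effect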
#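 System: Human HeLa cells, endogenous beta-catenin | Compound dosing: 5 µM primary, 0.02–20 µM confirmation | Timing: 24 h compound exposure at 37°C, 5% CO2 | Measured by: Fluorescence imaging of beta-catenin antibody stain plus DAPI | Read-out basis: % activation of per-cell nuclear versus cytoplasmic median beta-catenin signal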
# Lmaj promast – Leishmania major promastigote growth inhibition, primary screen; 200,000 compounds, 9% hits; Leishmania major promastigotes, resazurin fluorescence viability; AID 1063, 2008; inhibition, % at 10 µM; in the data active = inhibition above about 50%;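 also: promastigotes grown with compound for 44 hours at 28 °C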
# Autophagy HCS – autophagy modulators in MEF cells, primary screen, imaging, high-content, MEF GFP-LC3 | 190,000 compounds, 0.98% hits | calls only at 10 µM (by protocol) | AID 463193, 2010 | MEF GFP-LC3 puncta imaging; test concentration mostly 10 µM;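 active = percentage of spot-positive cells more than 3 SD above its plate mean, without a fluorescence outlier flag or 80% toxicity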;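 also: spot-positive cell cutoff set from DMSO-treated cells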
# MT stabilize HCS – microtubule stabilizers in HeLa cells, primary screen, imaging, high-content imaging. 200,000 compounds, 0.83% hits. AID 2205, 2009. HeLa tubulin immunostaining HCS, 24 h; share of cells brighter than vehicle mean+2SD. % tubulin-high responders, % at 10 µM;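 active = plate Z-score above 3 for both tubulin-high and condensed-nucleus cell shares, with cell loss under 80%, at 10 µM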;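 also: anti alpha tubulin signal scored within the nucleus-defined area of each cell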
# An asterisk follows results filed as active; i = inactive; / = no result shown; + = active, no number.
SMILES,CHOP inhibitor,Dynein cargo inh,b-catenin transl,Lmaj promast,Autophagy HCS,MT stabilize HCS
CCN(CC)S(=O)(=O)c1cc(NC(=O)C(C)N2CCN(Cc3ccc4c(c3)OCO4)CC2)ccc1C (stereo not given),19,0.0083,-5,88*,i,3
CCOC(=O)C1(CCOc2ccccc2)CCN(Cc2ccc3c(c2)OCCO3)CC1,49,1,1,86*,i,1
Nc1nc(-c2ccccc2)nn1S(=O)(=O)c1ccccc1,8,-0.48,0,3,i,4
O=C(CCSc1ccc(Cl)c(Cl)c1)NC12CC3CC(CC(C3)C1)C2,42,-0.54,2,3,i,2
CCOc1ccc(C(=O)N[C@H](C(=O)Nc2ccc(OC)c(S(=O)(=O)N3CCOCC3)c2)C(C)C)cc1,23,-0.26,0,-7,i,3
Cc1cc(/C=C2\SC(=Nc3ccc(F)cc3)NC2=O)c(C)n1-c1ccc(S(N)(=O)=O)cc1,77*,0.15,160*,57*,i,14
CC(=O)Nc1ccccc1NC(=O)c1ccc(C)c(C)c1,20,0.28,-3,2,i,3
CN(C)CCCOc1cccc(Cl)c1,5,-0.87,0,-1,i,5
O=C(c1ccc(CSc2ccc(Cl)cc2)cc1)N1CCCC1,11,0.0025,-4,8,i,8
COCCn1cc(C(=S)N2CCOCC2)c2ccccc21,20,1.3,/,-1,i,2
Cc1ccc(P(C)(=O)c2ccc(C)cc2)cc1,-4,4.6,2,-2,i,4
CCOc1ccc(NC(=O)c2cc3cc4ccc(C)cc4nc3o2)cc1,55,0.17,/,2,i,5
COc1ccc(OC)c(C(=O)CSc2nccc(-c3ccc(Br)cc3)n2)c1,80*,/,-1,-1,i,2
Cc1cc(C)c(O)c(-c2cc(C(=O)NCc3ccccc3)[nH]n2)c1,66,0.75,/,52*,i,2
Cc1ccc2cc(/C=N/Nc3nc4ccccc4[nH]3)c(Cl)nc2c1,17,-0.58,-1,12,i,2
O=C(CSc1ncnc2c1cnn2-c1ccc(Cl)cc1)NCc1ccc2c(c1)OCO2,72*,-0.68,1,52*,i,2
Cc1nn(Cc2ccccc2)c(Cl)c1C(=O)NCc1ccco1,6,-0.16,0,-7,i,2
CCCCCCCCNC(=O)CCNC(=O)c1ccc(C(C)(C)C)cc1,93*,-0.15,-3,0,i,2
CCCn1ncc(CN2CCN(CCc3ccccc3)C(CCO)C2)c1C (stereo not given),10,-0.024,0,60*,i,1
CCOc1ccc(NC(=O)Nc2cccs2)cc1,-17,-0.58,/,-2,i,1
COc1ccc(C2CC(c3ccc4ccccc4c3)=NN2C(=O)CNC2CCCCC2)cc1 (stereo not given),52,0.72,0,100*,+,3
Cc1ccc(S(=O)(=O)NCCC(=O)Nc2nnc(C3CC3)s2)cc1C,19,2,-7,3,i,5
Cc1ccc2c(c1)C(c1ccncc1)=NNC(c1ccccc1)=N2,-25,2,2,19,i,1
CCOC(=O)N/N=C/c1cc(C)n(-c2cccc3ccccc23)c1C,12,0.49,9,9,i,21*
NC(=O)c1cnccn1,-1,0.26,0,13,i,3
SMILES,CHOP inhibitor,Dynein cargo inh,b-catenin transl,Lmaj promast,Autophagy HCS,MT stabilize HCS
O=c1[nH]c(SCc2ccc(Cl)cc2)nc2ccccc12,19,-0.016,1,-4,i,3
COC(=O)c1ccc(NC(=O)Nc2ccc(F)c(Cl)c2)cc1,86*,0.69,/,-5,i,2
CCN(CC)C(=O)NC1CC2CCCC(C1)N2Cc1ccccc1 (stereo not given),14,-0.39,-1,-1,i,2
C/C(CC(=O)NC12CC3CC(CC(C3)C1)C2)=N\NC(=O)c1ccc(C)cc1,-5,0.46,-1,-5,i,3
Cc1ccc(N=Cc2c(O)n(-c3cc(Cl)ccc3N3CCOCC3)c(=O)c3ccccc23)cc1C,-17,-0.95,0,70*,i,2
O=C(Cn1ncc2c1-c1ccccc1OC2)Nc1ccc(S(=O)(=O)N2CCCCC2)cc1,86*,-0.087,1,32,i,4
O=C(Nc1ccc2c(c1)CCC2)c1ccc(F)c(S(=O)(=O)N2CCOCC2)c1,41,-0.03,-2,78*,i,1
Cc1cccc(-c2nc3cc(NC(=O)C4CCCO4)ccc3o2)c1 (stereo not given),12,-0.88,0,75*,i,4
CCCc1n[nH]c2c1/C(=N\O)CCC2,43,-0.048,-1,14,i,2
Cc1cc2n(c(=O)c1C#N)CCCN2c1ccccc1,28,0.011,4,-8,i,3
O=C(c1ccc(Br)cc1)c1cc([N+](=O)[O-])ccc1N1CCCCC1,-15,1,63*,24,i,17*
CC(C)C(=O)NC(=S)Nc1ccc(S(=O)(=O)N(C)Cc2ccccc2)cc1,62,0.57,2,38,i,42*
c1ccc2c(Nc3nc(N4CCOCC4)c4ccccc4n3)cccc2c1,30,-0.14,-3,88*,i,2
CC(CC(=O)Nc1cccnc1)c1ccccc1 (stereo not given),17,-0.67,-1,-3,i,4
COc1ccc(C2Sc3nncn3N2Cc2ccc(C#N)cc2)cc1 (stereo not given),-2,-0.093,-4,-10,+,3
COc1ccccc1Nc1nc(-c2ccc3c(c2)NC(=O)CO3)cs1,39,-0.8,0,26,i,24*
CC(C)(C)C1CCC(OCC(O)CN2CCN(c3ccccc3)CC2)CC1 (stereo not given),44,2.6,0,91*,i,3
O=C(Nc1ccccc1-c1nnn(CC(=O)N2CCc3ccccc3C2)n1)C1CCC1,22,-0.28,-3,-3,i,1
Cc1cc(C(C)(C)C)ccc1OCCCCN1CCCC1,14,-0.69,8,99*,i,4
COc1cccc(NC(=S)N(CCc2c(C)[nH]c3ccc(C)cc23)Cc2cccs2)c1,45,2,-5,78*,i,2
CC1CCc2cccc3c2N1c1cc(C#N)c(C#N)cc1O3 (stereo not given),29,-0.31,/,11,+,15
O=C(CN1CCCC1)Nc1ccc([N+](=O)[O-])cc1,12,-0.21,-4,8,i,4
O=C(NCc1cccc(Cl)c1)c1cnn2c1NC(c1ccco1)CC2C(F)(F)F (stereo not given),91*,-0.6,-1,28,i,1
